Calls of active or inactive are those of the source. The calls are words filed in the database; no cut-off is given here. A value given as a limit tells only on which side of the number the result lay.

In series [1] the test system is HCT-116. As to the kind of experiment: Cytotoxicity against human HCT116 cells after 24 hrs by neutral red uptake assay. Format: functional, cell-based. The conditions noted are these: HCT-116, 24 h. The method in brief: (§1)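 GBM-12 (brain tumour line), KMS-11 myeloma or HCT-116 colon carcinoma cells exposed to compound for 24 h; viability read by neutral red uptake. IC50 taken from dose-response curves; mean of three experiments ± standard error.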

Series [2] deals with GBM. In words: Cytotoxicity against human GBM cells after 24 hrs by neutral red uptake assay. Format: functional, cell-based. The method in brief:
as §1

A short description of series [3]: Cytotoxicity against human KMS11 cells after 24 hrs by neutral red uptake assay. It counts as functional, cell-based. Particulars: KMS-11, 24 h. A digest of the protocol: as §1
Series [4] is described as follows: Lipophilicity, log P of the compound. Format: physicochemical. Particulars: octanol/water. A digest of the protocol: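 Log P calculated in silico with the ALogP program; not measured experimentally.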
The subject of series [5] is GBM. In words: Induction of apoptosis in human GBM cells assessed as dead cells at 20 uM after 24 hrs using annexin V stain by FACSCalibur flow cytometry. It counts as functional.
Series [6] deals with HCT-116. As to the kind of experiment: Induction of apoptosis in human HCT116 cells assessed as dead cells at 20 uM after 24 hrs using annexin V stain by FACSCalibur flow cytometry. Format: functional. The method in brief:
(§2)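 Cells were exposed to compound for 24 h alongside untreated control cultures. They were then labelled with FITC-conjugated annexin V to mark early apoptosis. The percentage of apoptotic cells was read by flow cytometry.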

The test system of series [7] is KMS-11. As to the kind of experiment: Induction of apoptosis in human KMS11 cells assessed as apoptotic nuclei at 10 uM after 24 hrs by microscopy relative to control. Format: functional.
Series [8] deals with KMS-11. As to the kind of experiment: Induction of apoptosis in human KMS11 cells assessed as apoptotic nuclei at 20 uM after 24 hrs by microscopy relative to control. Format: functional.
In series [9] the test system is KMS-11. As to the kind of experiment: Induction of apoptosis in human KMS11 cells assessed as apoptotic nuclei at 40 uM after 24 hrs by microscopy relative to control. Format: functional.
Series [10] deals with KMS-11. As to the kind of experiment: Induction of apoptosis in human KMS11 cells assessed as DNA fragmentation after 48 hrs. Format: functional, cell-based. A digest of the protocol:
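KMS-11 cultures treated for 48 h; culture supernatants run on agarose gel electrophoresis against a 100 bp DNA ladder to detect DNA fragmentation.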

Series [11] has as its system KMS-11. As to the kind of experiment: Induction of apoptosis in human KMS11 cells assessed as dead cells at 20 uM after 24 hrs using annexin V stain by FACSCalibur flow cytometry. It counts as functional. The method in brief: as §2

In the case of `C[C@H](CCC(=O)O)[C@H]1CC[C@H]2[C@@H]3[C@@H](O)C[C@@H]4C[C@H](O)CC[C@]4(C)[C@H]3CC[C@]12C` [URSODIOL], the 50% inhibitory concentration (IC50) (with HCT-116 [1]; with GBM [2]; in series [3]) was greater than 50 µM each time. This compound also came in with a logP in [4] of 4.014.

With `C[C@H](CCC(=O)NN1CCN(C)CC1)[C@H]1CC[C@H]2[C@@H]3[C@H](O)C[C@@H]4C[C@H](O)CC[C@]4(C)[C@H]3C[C@H](O)[C@]12C`, the IC50 (with HCT-116 [1]; in the series with GBM [2]; in [3]) was greater than 50 µM in each case. Moreover, in series [4] (read-out: logP), the logP was 2.16.

As for `C[C@H](CCC(=O)NN1CCN(C)CC1)[C@H]1CC[C@H]2[C@@H]3[C@H](O)C[C@@H]4C[C@H](O)CC[C@]4(C)[C@H]3CC[C@]12C`, the IC50 in the series on HCT-116 [1] is greater than 50 µM; in the series on GBM [2] it was no less than 50 µM; in series [3] it was no less than 50 µM. In addition, the logP in series [4] (read-out: logP) worked out at 3.26.

In the case of `C[C@H](CCC(=O)N1CCN(C/C=C/c2ccccc2)CC1)[C@H]1CC[C@H]2[C@@H]3[C@H](O)C[C@@H]4C[C@H](O)CC[C@]4(C)[C@H]3CC[C@]12C`, the IC50 was 18.5 µM in the series on HCT-116 [1], 16.5 µM with GBM [2] and 8.5 µM in series [3]. In series [4] (read-out: logP), the logP amounted to 5.81.

For `C[C@H](CCC(=O)N1CCN(C/C=C/c2ccccc2)CC1)[C@H]1CC[C@H]2[C@@H]3[C@H](O)C[C@@H]4C[C@H](O)CC[C@]4(C)[C@H]3C[C@H](O)[C@]12C`, the IC50 (in the series on HCT-116 [1]; in the series with GBM [2]; in [3]) was greater than 50 µM throughout. The logP in series [4] (read-out: logP) came to 4.71.

As for `C[C@H](CCC(=O)NN1CCN(C)CC1)[C@H]1CC[C@H]2[C@@H]3[C@@H](O)C[C@@H]4C[C@H](O)CC[C@]4(C)[C@H]3CC[C@]12C`, the IC50 (with HCT-116 [1]; in the series on GBM [2]; in series [3]) was greater than 50 µM throughout. For the same compound, in series [4] (read-out: logP), the logP is 3.26.

Turning to `C[C@H](CCC(=O)O)[C@H]1CC[C@H]2[C@@H]3[C@H](O)C[C@@H]4C[C@H](O)CC[C@]4(C)[C@H]3C[C@H](O)[C@]12C` [CHOLIC ACID], the IC50 (in the series with HCT-116 [1]; with GBM [2]; in series [3]) was greater than 50 µM in each case. In series [4], this compound had a logP of 2.912.

`C[C@H](CCC(=O)O)[C@H]1CC[C@H]2[C@@H]3[C@H](O)C[C@@H]4C[C@H](O)CC[C@]4(C)[C@H]3CC[C@]12C` [CHENODIOL]: the IC50 (in the series with HCT-116 [1]; with GBM [2]; in series [3]) was greater than 50 µM each time. The compound further displayed a logP in [4] of 4.014.

In the case of `C[C@H](CCC(=O)N1CCN(C/C=C/c2ccccc2)CC1)[C@H]1CC[C@H]2[C@@H]3[C@@H](O)C[C@@H]4C[C@H](O)CC[C@]4(C)[C@H]3CC[C@]12C`, the Activity in the series on GBM [5] is reported as 78%; in the series with HCT-116 [6], 45%; in the series with KMS-11 [7], 84%; with KMS-11 [8], 59%; in the series with KMS-11 [9] it was 35%; with KMS-11 [11], 96%. The IC50 was 31.4 µM in the series with HCT-116 [1], 24.7 µM with GBM [2] and 28.1 µM in [3]. For the same compound, the outcome with KMS-11 [10] was Active. Besides, in [4] (read-out: logP), the logP is 5.81.

(Values after ChEMBL document CHEMBL1177854, “Synthesis of bile acid derivatives and in vitro cytotoxic activity with pro-apoptotic process on multiple myeloma (KMS-11), glioblastoma multiforme (GBM), and colonic carcinoma (HCT-116) human cell lines” (Eur J Med Chem, 2010).)
